The subject of series [1] is Human immunodeficiency virus 1. Briefly: Antiviral activity against HIV1 assessed as inhibition of viral entry into human TZM-bl cells at 25 uM preincubated with cells for 1 hr followed by inoculation with 1 hr compound pretreated virus measured 48 hrs post compound wash out by luciferase reporter gene assay relative to control. The format is functional. The note with it: for inhibition at 25 µM: Human immunodeficiency virus 1, TZM-bl. Summed up: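 HIV-1 made by PEI co-transfection of pNL4-3.HSA.R-E- and pHXB2-env; titer set by X-Gal staining on TZM-bl. TZM-bl seeded 10^4/well a day ahead, pretreated 1 h at 37 °C with 25 μM compound, DMSO or 1 μM C34. Virus (MOI 0.1) preincubated 1 h with the same treatment, added, spinoculated 1,000 × g 1 h RT, 1 h 37 °C, washed, luciferase read at 48 h, normalized.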
(In a reporter assay the amount or activity of a reporter protein is the signal.)

The subject of series [2] is Human immunodeficiency virus 1. Briefly: Antiviral activity against VSV-G pseudotyped HIV1 assessed as inhibition of virus entry by cell-based assay. The format is functional. Summed up: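 VSV-G-pseudotyped HIV-1 (pNL4-3.HSA.R-E- plus pCMV-VSV-G, made by PEI transfection), tested at 25 μM. TZM-bl cells (10^4/well) and MOI 0.1 virus were each pretreated 1 h at 37 °C. Compound medium was replaced with the treated virus, then spinoculation at 1,000 × g for 1 h at room temperature and 1 h at 37 °C. Cells were washed, grown 48 h drug-free, and read by luciferase. Bafilomycin A1 control.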

Series [3] deals with Human immunodeficiency virus 1. Briefly: Inhibition of HIV1 gp41-induced cell-cell fusion between viral protein expressing human HL2/3 cells and TZM-bl target cells at 25 uM preincubated with cells followed by co-incubation for 6 hrs by luciferase reporter gene assay relative to control. Summed up:
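TZM-bl receptor cells seeded a day ahead, then TZM-bl and HL2/3 effector cells pretreated with 25 μM compound (DMSO stock diluted in complete medium), DMSO alone (maximum signal) or 1 μM C34 (maximum inhibition); cells co-incubated 6 h at 37 °C, 5% CO2. Fusion read by luciferase in a combined luciferase/viability kit; signal normalized to controls. Duplicate wells per compound.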

The nature of series [4]: Cytotoxicity against human HL2/3 cells assessed as decrease in cell viability at 25 uM after 6 hrs. The format is cell-based. Conditions: hl2/3, 6 h. Summed up:
(§1)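 Viability measured in the same wells as the fusion read-out, using the combined luciferase/cell-viability kit. TZM-bl and HL2/3 cells were pretreated with 25 μM compound, DMSO or 1 μM C34, then co-cultured 6 h at 37 °C, 5% CO2. Duplicate wells per compound.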

Series [5] relates to TZM. As to the kind of experiment: Cytotoxicity against human TZM-bl cells assessed as decrease in cell viability at 25 uM after 6 hrs. It is filed as cell-based. A digest of the protocol:
as §1

This is an account of results in ChEMBL document CHEMBL4020803, “Structure-based identification of inhibitors targeting obstruction of the HIVgp41 N-heptad repeat trimer” (Bioorg Med Chem Lett, 2017).

Calls of active or inactive are those of the source. The rule behind the calls is not given here. A value given as a limit tells only on which side of the number the result lay.

As a reminder, the inhibition is the share of the control response that was lost under treatment. Regarding `COc1ccc(-c2cc(C(=O)NCc3ccc(Cl)cc3)n[nH]2)cc1S(=O)(=O)N1CCOCC1`, the inhibition entry in series [1] is “inactive”.

Regarding `Cn1c(SCC(=O)N/N=C/c2cc(Br)cc(Br)c2O)nc2ccccc21`, the inhibition at 25 µM in series [1] was over 50%. In series [2], the inhibition entry was “inactive”. Also, the inhibition in series [3] is over 50%. The Activity entry in series [4] and in series [5] was “Non-Toxic” in each case.

As for `Cc1ccc(CNC(=O)c2oc3ccc(S(=O)(=O)N4CCC5(CC4)OCCO5)cc3c2C)cc1`, the inhibition at 25 µM in series [1] is over 50%. Moreover, in series [2], the inhibition entry is “inactive”. Moreover, the inhibition in series [3] is over 50%. For the same compound, the Activity entry in series [4] and in series [5] was “Non-Toxic” in each case.

`CCn1c(SCC(=O)N/N=C/c2cccc(Oc3ccccc3)c2)nnc1-c1ccc(OC)cc1`: the inhibition result in series [1] is “inactive”.
